Screening data: PubChem BioAssay, several laboratories
ROMK mod: modulators of human ROMK potassium channel | Tet-inducible ROMK, thallium flux fluorescence; actives lie on both sides | P48048 | AID 1918 | B-score at 10 µM | hit rate 2% among 130,000;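 active = signal ratio slope over the read window, or its plate-corrected B-score, at least 3 SD from the plate mean, either direction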;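 also: B-score of the F/F0 ratio slope over 7 to 12 s after thallium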
NCF1 inh: inhibitors of human p47phox binding. P14598. p47phox/p22phox peptide binding, fluorescence polarization, 2 h. inhibition, % at 24.7 µM. hit rate 0.53% among 220,000. AID 1274;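 active = inhibition above about 30%, limit read from the data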;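 also: 0% = p47phox with labelled peptide and 100% = labelled peptide alone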
14-3-3 Bad PPI: disrupts binding of bovine 14-3-3 zeta to phospho-Bad peptide | P63103 | hit rate 0.71% among 220,000 | TR-FRET 14-3-3zeta/Dy647-pBad peptide displacement, 1 h | inhibition, % at 21.7 µM;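 active = inhibition above about 70%, limit read from the data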;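 also: 0% = full 14-3-3 plus peptide FRET controls and 100% = background without 14-3-3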
Target sequence (P63103 whole entry, looked up): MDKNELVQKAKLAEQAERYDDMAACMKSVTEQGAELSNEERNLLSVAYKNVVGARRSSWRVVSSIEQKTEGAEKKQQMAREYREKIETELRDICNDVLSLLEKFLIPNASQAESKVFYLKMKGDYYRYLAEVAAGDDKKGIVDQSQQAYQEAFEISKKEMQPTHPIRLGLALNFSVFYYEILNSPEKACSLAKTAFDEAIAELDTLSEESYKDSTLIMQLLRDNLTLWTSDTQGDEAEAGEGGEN
RBBP9 inhibitor: inhibitors of human serine hydrolase RBBP9; inhibition, % at 7.94 µM; hit rate 0.2% among 220,000; recombinant RBBP9, FP-Rh probe fluorescence polarization;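 active = inhibition above the campaign mean of all tested compounds plus 3 SD, cut at about 14% in these data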;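 also: plate controls were DMSO wells with RBBP9 for no effect and wells lacking RBBP9 protein for full effect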
Target sequence (O75884 whole entry, looked up): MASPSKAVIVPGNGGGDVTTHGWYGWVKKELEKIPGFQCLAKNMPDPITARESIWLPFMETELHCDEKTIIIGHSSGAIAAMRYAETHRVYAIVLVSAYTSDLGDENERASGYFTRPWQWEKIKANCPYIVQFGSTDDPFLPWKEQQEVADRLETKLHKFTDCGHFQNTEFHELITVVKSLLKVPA
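Measured by: FP readout at 525/598 nm; material: recombinant human RBBP9; also added: Serine-hydrolase probe FP-Rh, 375 nM pre-mixing; medium: Tris buffer pH 8.0, NaCl, Pluronic; replication: one well per compound; doses: one concentration, 7.94 µM nominal, 0.794% DMSO; timing: preincubation 30 min plus labeling 45 min at 25 °C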
Cl transport mod: modulators of human KCC2 chloride dependent transport; Q9H2X9; KCC2 cells, thallium flux FluoZin-2 fluorescence; B-score of Tl+ flux slope (higher = more flux/activation; lower = inhibition) at 10 µM; hit rate 2.2% among 190,000;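 active = thallium flux slope and its plate-corrected score both differing from the plate sample mean at a set confidence after two filtering rounds, in either direction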;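 also: slope of fluorescence scaled to starting intensity during 10 to 20 s after thallium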
WT yeast gro inh: growth inhibition of WT yeast, mitochondrial fusion screen. mitochondrial fusion phenotypic screen, WT strain. inhibition, % at 10 µM. hit rate 2.1% among 190,000; in the data active = inhibition above about 58%; tested in S. cerevisiae
Active calls of the source: *; i = inactive; nt = no result shown. Shown are actives, neighbours in structure and some others; about 5.8% of the full set was active somewhere.

SMILES	ROMK mod	NCF1 inh	14-3-3 Bad PPI	RBBP9 inhibitor	Cl transport mod	WT yeast gro inh
CCCc1nnc(SCC(=O)O)n1CC	0.577	-1.1	-2.7	-11.2	1.54	nt
COc1cccc(C2Nc3c(F)cc(Br)cc3C3C=CCC32)c1OC (stereo unspecified)	-0.182	-4.5	-20.0	-1.4	0.0129	66.1*
COc1ccc(OC)c2c1C(=O)c1ccccc1C2=O	nt	36.1*	4.2	-6.2	i	-3.1
CCCC1(CCC)NC(=O)N(CC(=O)Nc2cccc(OC)c2)C1=O	nt	-1.5	11.9	-4.5	-0.786	63.8*
CCSc1ncc(/C=N/Nc2ccccc2)n1C	nt	-9.6	-4.4	-8.5	-1.54	71.0*
COc1ccc(/C=N/Nc2cc(N(C)C)nc(N(C)C)n2)cc1	-1.13	-5.9	-1.4	-1.5	-0.431	40.1
CC(=O)NNC(=O)c1csc(-c2csc(C)n2)n1	nt	14.0	-4.6	0.1	0.354	nt
Cn1c(CNC(=O)OC(C)(C)C)nnc1SCC(=O)N1CCOCC1	-0.101	2.6	-0.9	-6.3	0.0698	nt
O=C1c2ccccc2-n2c1nc1ccccc1c2=O	-0.206	1.7	-1.9	-5.4	0.00666	66.0*
O=C(Nc1nc2ccccc2n1CCOc1ccccc1)c1ccco1	nt	-7.8	-11.3	-5.6	1.4	56.4
CN(c1ccccc1)c1nc(N2CCCC2)nc(-n2ccnc2)n1	-0.424	6.3	13.8	2.7	nt	-0.8
Cc1cc(C)c(C)c(N=Nc2nc3ccccc3n2C)c1C	0.534	-1.2	2.3	0.0	0.0239	84.0*
N/C(=N\N=C\c1ccc(Br)o1)c1nonc1N	nt	-3.2	3.6	3.8	-0.0171	nt
CCOC(=O)COc1cc(N2C(=O)CSCC2=O)c(Cl)cc1Cl	nt	-8.3	-3.7	0.9	-0.177	nt
CCOc1cc(C(=O)N(C)Cc2cc3ccccc3[nH]c2=O)cc(OCC)c1OCC	0.386	-6.7	3.8	0.9	-0.492	77.8*
CCCCCOCC1CC(C/C(C)=N/Nc2nc(-c3ccccc3)cs2)C(=O)O1 (stereo unspecified)	nt	0.4	80.8*	-2.1	nt	-0.4
COc1ccc(Nc2nc(NC(C)(C)C)nc(N3CCCC3)n2)c(OC)c1	nt	-18.0	-3.5	-4.9	1.5	83.6*
O=C(CC1S/C(=N/N=C/c2ccco2)NC1=O)Nc1cccc(Cl)c1Cl (stereo unspecified)	0.626	-11.3	-2.8	-5.2	0.527	3.1
Cc1ccnc(Nc2nc(-c3c(C)nc4sccn34)cs2)c1	nt	-23.8	-9.2	-4.9	-0.262	80.7*
Cn1cccc1/C=C1\SC(=S)N(NC(=O)c2ccc(F)cc2)C1=O	-0.625	-33.7	0.1	-11.3	-1.99	nt
O=C(NC(=S)Nc1cc([N+](=O)[O-])ccc1Cl)c1ccccc1	1.41	-7.2	-0.6	3.4	11.4*	14.6
COc1ccc(OC)c(CC(NC(C)=O)C(=O)NC2CCN(c3nc(OC)nc(OC)n3)CC2)c1 (stereo unspecified)	-0.455	-1.0	-0.7	-6.0	-0.322	-8.2
CCN1C(=O)C(c2ccc(O)cc2)(c2ccc(O)cc2)c2ccccc21	-0.0259	-16.0	94.3*	-7.2	4.04	-25.1
O=S(=O)(Nc1ccc(-c2csc(-c3ccccc3)n2)cc1)c1ccc(F)cc1	nt	-11.9	-8.0	-26.7	nt	92.4*
CC(OCC(O)CN(C)CCOc1ccccc1)c1ccc(Cl)cc1 (stereo unspecified)	-2.72	-1.6	74.2*	-1.3	-0.584	51.3
SMILES	ROMK mod	NCF1 inh	14-3-3 Bad PPI	RBBP9 inhibitor	Cl transport mod	WT yeast gro inh
CCOc1ccc(NC(=O)C[n+]2ccc(N(C)C)cc2)cc1	0.133	-12.8	0.2	-5.7	1.74	-6.0
O=C(O)CCNC(=O)c1ccc(NC(=O)Cc2ccc(Cl)cc2)cc1	-0.107	-7.0	-9.5	-5.3	-0.161	1.3
O=[N+]([O-])c1ccc(Cl)c(S(=O)(=O)/N=C(/c2ccccc2)N2CCOCC2)c1	0.121	-13.3	-5.1	-5.4	0.907	-2.2
CCCCc1ccc(/C=C2\C(=O)c3ccccc3C(O)=C2C(=O)OCC)cc1	nt	57.9*	-15.5	-3.7	nt	72.3*
CC(C)CCNC(=S)Nc1ccc(Br)cc1	-1.97	-12.4	-0.1	-4.8	-0.11	68.1*
Nn1c(SCC(=O)Nc2ccc3c(c2)OCO3)nnc1-c1ccncc1	nt	-8.9	4.0	1.1	1.22	88.1*
